In ChEMBL document CHEMBL1133773, “Characterization of a novel analogue of 1alpha,25(OH)(2)-vitamin D(3) with two side chains: interaction with its nuclear receptor and cellular actions” (2000):
Active and inactive are the calls of the source.

How the values were obtained:
[1] = test system: LNCaP; assay: Inhibition of colony formation assays on LNCaP cells; (NR: not reached at <= 10e -6M); assay type: functional, cell-based; conditions: Homo sapiens
Procedure, shortened: (§1)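 Soft agar clonal assay in six-well dishes with two layers: compound mixed into the 0.5% agar under layer, cells (1 × 10³/plate) in the 0.3% agar upper layer. Incubated 12 days at 37 °C in humidified 5% CO2. Colonies expressed as percent of untreated control plates. Triplicate plates per point, each experiment done at least three times; ED50 taken from dose-response curves.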

[2] = Effective dose for Protease sensitivity; assay type: functional
Procedure, shortened: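 In vitro translated VDR labeled with [³⁵S]methionine, incubated 20 min at room temperature with ligand (10^-7–10^-11 M), then trypsin digestion 20 min; products resolved on 14% SDS-PAGE and autoradiographed. ED50 is the ligand concentration giving 50% of the maximal level of the major trypsin-resistant fragment. Trypsin level is given as both 15 and 20 µg/mL in the text.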

[3] = molecular target: T1, Vitamin D-binding protein (Homo sapiens) (UniProt P02774); assay: Percentage binding to Human Vitamin D binding protein, relative competitive index (RCI)
T1 sequence (whole entry): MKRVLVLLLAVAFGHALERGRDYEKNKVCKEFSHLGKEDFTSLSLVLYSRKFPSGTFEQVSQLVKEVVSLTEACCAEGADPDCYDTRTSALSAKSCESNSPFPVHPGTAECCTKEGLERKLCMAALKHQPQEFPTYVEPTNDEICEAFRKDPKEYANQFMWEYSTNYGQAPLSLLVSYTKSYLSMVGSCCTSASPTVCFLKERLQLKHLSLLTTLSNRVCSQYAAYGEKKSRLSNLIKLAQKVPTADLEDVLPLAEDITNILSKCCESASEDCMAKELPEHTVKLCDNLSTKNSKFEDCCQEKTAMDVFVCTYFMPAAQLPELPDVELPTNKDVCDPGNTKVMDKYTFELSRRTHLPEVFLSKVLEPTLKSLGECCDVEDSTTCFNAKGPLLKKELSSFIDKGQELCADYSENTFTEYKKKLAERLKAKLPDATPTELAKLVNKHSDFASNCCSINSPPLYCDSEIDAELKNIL
Procedure, shortened: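 Steroid competition assay with human DBP: increasing unlabeled ligand or 125D standard incubated 4 h at 4 °C with a fixed concentration of [³H]125D. Bound and free ligand separated by charcoal-dextran. RCI calculated relative to 125D, which is set at 100%.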

[4] = test system: HL-60; assay: Inhibition of colony formation assays on HL-60 cells; assay type: functional; conditions: Homo sapiens, read-out: ED50 (the source's name)
[5] = molecular target: T2, Vitamin D3 receptor (Gallus gallus) (UniProt O42392); assay: Percentage binding to chick intestinal vitamin D3 receptor, relative competitive index (RCI)
T2 sequence (whole entry): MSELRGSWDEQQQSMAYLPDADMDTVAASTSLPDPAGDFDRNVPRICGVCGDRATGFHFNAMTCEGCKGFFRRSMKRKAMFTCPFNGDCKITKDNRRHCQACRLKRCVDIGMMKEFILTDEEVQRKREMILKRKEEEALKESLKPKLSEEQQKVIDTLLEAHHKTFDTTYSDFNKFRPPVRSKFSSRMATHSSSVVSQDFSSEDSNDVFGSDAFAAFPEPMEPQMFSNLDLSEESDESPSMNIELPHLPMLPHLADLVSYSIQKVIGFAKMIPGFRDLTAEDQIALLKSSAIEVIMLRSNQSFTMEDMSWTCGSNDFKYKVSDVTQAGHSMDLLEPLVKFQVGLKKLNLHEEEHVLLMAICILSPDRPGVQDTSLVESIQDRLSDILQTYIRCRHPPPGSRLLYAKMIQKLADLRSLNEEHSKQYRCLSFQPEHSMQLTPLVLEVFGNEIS
Procedure, shortened: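 Competition binding to chick intestinal VDR: rising concentrations of competitor or unlabeled 125D incubated 4 h at 4 °C with a defined amount of [³H]125D. Bound ligand separated from free by hydroxyapatite. RCI computed with 125D defined as 100%.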

[6] = test system: MCF7; assay: Inhibition of colony formation assays on MCF-7 cells; assay type: functional; conditions: Homo sapiens, read-out: ED50 (the source's name); procedure, shortened: as §1
[7] = Effective dose for transcriptional activation in ROS 17/2.8 osteosarcoma cells; assay type: functional; conditions: Rattus norvegicus; read-out: ED50 (the source's name)
[8] = test system: LNCaP; assay: Inhibition of colony formation assays on LNCaP cells; assay type: functional; conditions: Homo sapiens, read-out: ED50 (the source's name); procedure, shortened: as §1

Structure (SMILES)	ED50 [1]	ED50 [2] [nM]	RCI [3] [%]	EC50 [4] [nM]	RCI [5] [%]	EC50 [6] [nM]	EC50 [7] [nM]	EC50 [8] [nM]
C=C1/C(=C\C=C2/CCC[C@]3(C)[C@@H]([C@H](C)CCCC(C)(C)O)CC[C@@H]23)C[C@@H](O)C[C@@H]1O	inactive	5.9	100	–	–	–	–	–
C=C1/C(=C\C=C2/CCC[C@]3(C)[C@@H](C(CCCC(C)(C)O)CCCC(C)(C)O)CC[C@@H]23)C[C@@H](O)C[C@@H]1O	–	180	2.5	0.34	38	1.2	1	82
C=C1/C(=C\C=C2/CCC[C@]3(C)[C@@H]([C@@H](C)CCCC(C)(C)O)CC[C@@H]23)C[C@@H](O)C[C@@H]1O	–	0.13	2.6	–	147	–	–	–
